Test results: ChEMBL document CHEMBL1154198, “Chemical genetics of Plasmodium falciparum” (Nature, 2010)
pEC50: −log10 of the molar value.

What was measured:
Plasmodium falciparum [1] = experiment: ST_JUDE: Plasmodium falciparum 3D7 EC50 (uM) as measured by SYBR green dye; assay type: functional, organism-based
Plasmodium falciparum [2] = experiment: ST_JUDE: Plasmodium falciparum K1 EC50 (uM) as measured by SYBR green dye; assay type: functional, organism-based
Plasmodium falciparum [3] = experiment: ST_JUDE: Cytotoxicity against Plasmodium falciparum 3D7; assay type: functional, organism-based
How it was run: (§1)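 Asexual P. falciparum grown in human erythrocytes, exposed to compounds for 72 h, and growth read as the DNA quantity in treated versus control cultures. Dose-response run at 12 concentrations from 10 μM to 5 nM.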

Plasmodium falciparum [4] = experiment: ST_JUDE: Cytotoxicity against Plasmodium falciparum K1; assay type: functional, organism-based; how it was run: as §1
Plasmodium falciparum [5] = experiment: ST_JUDE: Cytotoxicity against Plasmodium falciparum V1/S; assay type: functional, organism-based
Toxoplasma gondii = experiment: ST_JUDE: Growth inhibition of to Toxoplasma gondii, in human U-2OS cells, as measured by luciferase.; assay type: functional, organism-based; settings: RH, U2OS
How it was run: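 T. gondii parasites engineered to express luciferase; drug sensitivity read by luminescence.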

Trypanosoma brucei = experiment: ST_JUDE: Cytotoxicity using luciferase to measure ATP as an indicator of the viability of Trypanosoma brucei; assay type: functional, organism-based
Leishmania major = experiment: ST_JUDE: Cytotoxicity using Alamar Blue to measure viability of Leishmania major; assay type: functional, organism-based
How it was run: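 L. major promastigotes; drug susceptibility read with Alamar Blue.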

[6] = ST_JUDE: Cytotoxicity using luciferase to measure ATP as an indicator of the viability of human foreskin fibroblast cells (BJ); assay type: toxicity, cell-based
[7] = ST_JUDE: Cytotoxicity using luciferase to measure ATP as an indicator of the viability of human epithelial hepatocellular carcinoma cells (HepG2); assay type: toxicity, cell-based
[8] = ST_JUDE: Cytotoxicity using luciferase to measure ATP as an indicator of the viability of human epithelial embryonic kidney cells (HEK293); assay type: toxicity, cell-based
[9] = ST_JUDE: Cytotoxicity using luciferase to measure ATP as an indicator of the viability of human Burkitt''s lymphoma lymphoblast cells (Raji); assay type: toxicity, cell-based
Plasmodium falciparum [10] = experiment: ST_JUDE: Cytotoxicity against Plasmodium falciparum Dd2; assay type: functional, organism-based
Plasmodium falciparum [11] = experiment: ST_JUDE: Cytotoxicity against Plasmodium falciparum W2; assay type: functional, organism-based
Plasmodium falciparum [12] = experiment: ST_JUDE: Cytotoxicity against Plasmodium falciparum SB-A6; assay type: functional, organism-based
Plasmodium falciparum [13] = experiment: ST_JUDE: Cytotoxicity against Plasmodium falciparum D10 transfected with yeast DHOD; assay type: functional, organism-based

| SMILES | pEC50 (Plasmodium falciparum [1]) | pEC50 (Plasmodium falciparum [2]) | pEC50 (Plasmodium falciparum [3]) | pEC50 (Plasmodium falciparum [4]) | pEC50 (Plasmodium falciparum [5]) | pEC50 (Toxoplasma gondii) | pEC50 (Trypanosoma brucei) | pEC50 (Leishmania major) | pEC50 [6] | pEC50 [7] | pEC50 [8] | pEC50 [9] | pEC50 (Plasmodium falciparum [10]) | pEC50 (Plasmodium falciparum [11]) | pEC50 (Plasmodium falciparum [12]) | pEC50 (Plasmodium falciparum [13]) |
| --- | --- | --- | --- | --- | --- | --- | --- | --- | --- | --- | --- | --- | --- | --- | --- | --- |
| COc1cc(OC)c(NC(=O)C2c3ccccc3C(=O)N(CC(C)C)C2c2cccs2)cc1Cl (centres undefined) | 7.69 | 7.69 | 7.33 | 7.03 | 6.88 | < 4.61 | 5.11 | < 4.71 | < 4.35 | < 4.35 | < 4.35 | < 4.35 | 7.26 | 7.80 | 7.08 | 7.14 |
| C/C=C/c1n(C)c2ccccc2[n+]1C | 5.82 | 5.86 | 6.04 | 6.00 | 5.86 | < 4.66 | < 4.41 | < 4.76 | < 4.40 | < 4.40 | < 4.40 | < 4.40 | 5.79 | 5.72 | 5.97 | 6.15 |
| CC(C)CN1C(=O)c2ccccc2C(C(=O)Nc2cccc(C#N)c2)C1c1cccs1 (centres undefined) | 7.23 | 7.09 | 6.57 | 6.63 | 6.53 | < 4.59 | 5.50 | < 4.70 | < 4.33 | < 4.33 | < 4.33 | < 4.33 | 6.79 | 6.71 | 6.45 | 6.44 |
| CCCN(C(=O)C(=O)Nc1ccc2nc3n(c(=O)c2c1)CCCCC3)c1ccc(OCC)cc1 | 6.17 | 6.54 | 6.31 | 6.49 | 6.67 | < 4.59 | < 4.34 | < 4.69 | < 4.33 | < 4.33 | < 4.33 | < 4.33 | 6.15 | 6.48 | 6.46 | 6.66 |
| COc1ccc(NC(=O)C2c3ccccc3C(=O)N(CC(C)C)C2c2cccs2)cc1Cl (centres undefined) | 6.93 | 6.86 | 6.93 | 6.87 | 6.61 | < 4.66 | 5.58 | < 4.76 | < 4.39 | < 4.39 | < 4.39 | < 4.39 | 6.78 | 6.26 | 6.82 | 6.88 |
| CCOc1cc2c(cc1OCC)C(c1cc(Cl)ccc1O)NCC2 (centres undefined) | 6.05 | 6.61 | 5.74 | 6.14 | 5.88 | < 4.59 | 5.02 | < 4.70 | < 4.33 | 4.68 | < 4.33 | < 4.33 | 5.70 | 6.14 | 5.46 | 5.45 |
| C=CCn1c(=N)n(CC(O)c2ccc(Cl)c(Cl)c2)c2ccccc21 (centres undefined) | 6.48 | 6.74 | 5.97 | 6.22 | 6.10 | < 4.61 | 5.08 | < 4.72 | < 4.35 | 4.78 | 4.41 | 4.58 | 6.36 | 6.29 | 5.60 | 5.58 |
| CCCn1c2c(c(=N)c3c1CCC3)CCCC2 | 5.53 | 5.52 | 5.59 | 5.52 | 5.12 | < 4.66 | < 4.41 | 6.27 | < 4.39 | < 4.39 | < 4.39 | < 4.39 | 5.70 | < 4.98 | 5.44 | < 4.98 |
| Cc1ccc2c(c1)C=C/C(=C\c1sc3ccccc3[n+]1C)N2C | 6.74 | 7.07 | 6.84 | 6.82 | 6.83 | 5.40 | 6.76 | 8.92 | 5.10 | 5.65 | 5.18 | 6.13 | 6.69 | 7.81 | 6.49 | 6.72 |
